Bioassay records from PubChem BioAssay.
SUMO1-SIM PPI = SUMO1-SIM interaction modulation. SUMO1 binding to a labelled peptide, TR-FRET, 1 h. inhibition, % at 20 µM. actives 0.33% (n = 360,000). AID 602429; in the data active = inhibition above about 37%
DNMT1 block = DNMT1 (human) enzyme inhibition. DNMT1 molecular beacon, Hinp1I cleavage, fluorescence. inhibition (reported as % activation of signal), % at 10 µM. actives 0.83% (n = 360,000); in the data active = inhibition above about 50%
Target sequence (P26358 504-1616 limits assumed): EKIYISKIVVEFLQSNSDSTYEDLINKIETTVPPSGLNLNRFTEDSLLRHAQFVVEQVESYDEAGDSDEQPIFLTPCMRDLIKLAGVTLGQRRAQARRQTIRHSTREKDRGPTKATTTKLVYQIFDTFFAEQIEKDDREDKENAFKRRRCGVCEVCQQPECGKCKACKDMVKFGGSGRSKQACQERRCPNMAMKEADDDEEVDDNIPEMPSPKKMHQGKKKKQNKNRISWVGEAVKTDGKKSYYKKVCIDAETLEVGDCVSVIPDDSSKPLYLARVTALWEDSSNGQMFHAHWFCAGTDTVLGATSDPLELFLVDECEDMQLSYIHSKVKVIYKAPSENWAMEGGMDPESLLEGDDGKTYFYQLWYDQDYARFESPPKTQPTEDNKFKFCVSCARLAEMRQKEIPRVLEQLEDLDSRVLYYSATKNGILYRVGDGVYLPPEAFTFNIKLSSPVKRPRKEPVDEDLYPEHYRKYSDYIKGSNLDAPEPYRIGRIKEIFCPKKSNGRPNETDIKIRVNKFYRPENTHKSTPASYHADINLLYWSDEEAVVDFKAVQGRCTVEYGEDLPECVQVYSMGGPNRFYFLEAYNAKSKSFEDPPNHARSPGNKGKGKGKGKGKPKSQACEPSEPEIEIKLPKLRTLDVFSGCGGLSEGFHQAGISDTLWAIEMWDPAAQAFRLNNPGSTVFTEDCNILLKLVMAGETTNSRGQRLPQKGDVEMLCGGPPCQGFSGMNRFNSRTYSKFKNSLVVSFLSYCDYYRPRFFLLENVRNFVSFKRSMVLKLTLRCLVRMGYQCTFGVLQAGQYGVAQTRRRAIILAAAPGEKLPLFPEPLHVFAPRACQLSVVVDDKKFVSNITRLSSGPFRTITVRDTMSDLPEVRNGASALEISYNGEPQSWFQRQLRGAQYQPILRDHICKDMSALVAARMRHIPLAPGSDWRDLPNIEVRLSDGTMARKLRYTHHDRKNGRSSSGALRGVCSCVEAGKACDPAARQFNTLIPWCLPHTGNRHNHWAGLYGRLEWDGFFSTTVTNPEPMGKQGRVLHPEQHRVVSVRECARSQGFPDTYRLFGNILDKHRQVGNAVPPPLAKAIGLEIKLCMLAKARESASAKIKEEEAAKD
Scp-1 inhibitor = blocks human Scp-1 phosphatase activity; actives 0.88% (n = 340,000); Q9GZU7; Recombinant Scp1, phosphopeptide, malachite green phosphate absorbance; inhibition, % at 20 µM;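 active = inhibition above about 50% at 20 µM, limit read from the data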;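 also: plate controls were DMSO wells with enzyme for no effect and wells lacking enzyme for full effect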
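Test system: SCP-1 phosphatase catalytic domain, residues 76-261 | Compound dosing: One concentration, 20 µM, with 1.0% DMSO | Schedule: 45 min room-temperature reaction, 5 min colour, 30 min stabiliser | Detection: Absorbance at 630 nm | Read-out basis: % inhibition of SCP-1 phosphate liberation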
LMPTP inh = LMPTP (human) inhibition. P24666. recombinant LMPTP-A, OMFP fluorogenic substrate, fluorescence intensity. inhibition, % at 20 µM. actives 0.22% (n = 360,000). AID 651560;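 active = compounds that cut the enzyme signal by at least half of the control window in the single-dose screen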;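 also: plate controls were DMSO wells with enzyme plus substrate for no effect and substrate without enzyme for full effect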
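Buffer or medium: Bis-Tris pH 6.0, DTT, detergent; Assay system: LMPTP-A enzyme; Quantity: 0.625 nM enzyme; Detection: endpoint fluorescence intensity; Times: 50 min dark incubation at room temperature; Controls: substrate-only low control, DMSO enzyme-plus-substrate high control; Doses: single 20 µM dose; Read-out: percent inhibition versus substrate-only and uninhibited controls; Reagent: 400 µM OMFP.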
STEP inh = STEP (human) phosphatase inhibition; recombinant STEP, OMFP fluorogenic substrate, fluorescence; inhibition, % at 20 µM; actives 0.25% (n = 360,000);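 active = inhibition at 20 µM, scaled per plate between control wells, above about 37%, limit read from the data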;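 also: 0% = DMSO with enzyme and substrate and 100% = substrate only without enzyme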
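Also added – OMFP at 25 µM · Test system – STEP tyrosine phosphatase · Technique – FITC-channel fluorescence of OMFP product · Schedule – 20 min at room temperature, dark · Evaluation – control-normalized % inhibition with plate pattern correction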
Rpn11 inh = blocks the human proteasome subunit Rpn11; O00487; inhibition, % at 20 µM; human 26S proteasome, Ub4-pepOG fluorescence polarization; 20S core pre-blocked with epoxomicin; actives 0.59% (n = 360,000);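 active = inhibition at 20 µM, scaled to each plate's controls, above about 33%, limit read from the data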
Numbers without * were called inactive; i = inactive; . = not tested or not shown; + = active, no number; ! = a repeat was not active. The list is not random: actives were taken first. Their share in the collection is about 2.3%.

SMILES	SUMO1-SIM PPI	DNMT1 block	Scp-1 inhibitor	LMPTP inh	STEP inh	Rpn11 inh
CN(C)c1ccc(NC(=S)c2ccc3ccccc3n2)cc1	-19	-5	-4	7	68*	5
O=C(Nc1ccc2c(c1)C(=O)NC2=O)c1cc(Cl)ccc1Cl	-130	-1	-13	-14	-1	-7
Cc1nc(N)nc(N)c1-c1ccc(Cl)c(Cl)c1	-3	8	-5	57*	2	5
CC(C)(C)c1ccc(NC(=O)CSc2n[nH]c(=O)n2C2CC2)cc1	6	2	-2	0	1	-1
Cc1ccc(/C=C2/C(=O)ON=C2c2ccccc2)o1	6	22	1	4	3	13
Cc1cc2[nH]c3c(c[n+](C)c4ccccc34)c2cc1C	-4	28	36	73*	5	-14
C[n+]1c2cc(N)ccc2cc2ccc(N)cc21	78*!	+	-1	8	i	-218
COc1ccc(C2NCCc3c2[nH]c2ccccc32)cc1CN1CCc2cc(OC)c(OC)cc2C1C (stereo unspecified)	-48	32	4	52*	-2	15
COc1ccc(NC(=O)c2cc3c([nH]c4ccccc43)c(C)n2)cc1	5	-3	-1	-1	0	-4
O=C(N/N=C/c1ccc([N+](=O)[O-])o1)c1cn(-c2ccccc2)nc1-c1ccc(Cl)cc1	8	50*	-3	0	2	-8
C=CCCC(=O)Nc1nc(C)c(-c2csc(Nc3cccc(OC)c3)n2)s1	78*	-44	6	-1	0	16
CC1(C(=O)NS(=O)(=O)C2CC2)CCCN(C(=O)c2cccnc2Oc2ccccc2)C1 (stereo unspecified)	-1	5	.	0	0	-6
Cc1cccc2nc(-c3ccccc3)nc(N[C@@H](CO)c3ccccc3)c12	-3	-13	-11	54*	2	2
Cc1ccc(N(Cc2ccc(C(=O)NCCSc3ccccn3)cc2)S(C)(=O)=O)cc1C	-1	-1	1	-1	-1	-5
CN(C)c1ccc(-c2nc3ccccn3c2/N=C/c2ccc(Br)cc2)cc1	-17	-19	-8	1	42*	-8
Cn1c2ccccc2c2cc(/C=N/NC(=O)c3cc(O)ccc3O)ccc21	34	46	59*	43	34	16
Cc1cc(-c2ccccc2)nc(Nc2nc3c(C)cccc3c(=O)[nH]2)n1	53*	48	-8	7	0	30
CC1=NN(c2ccc(C)cc2)C(=O)/C1=C/c1ccc(-c2cc([N+](=O)[O-])ccc2O)o1	80*	41	20	25	7	-18
Cc1ccccc1NC1=C/C(=N\S(=O)(=O)c2cccs2)c2ccccc2C1=O	29	69*	-14	9	7	10
O=C1c2c(O)ccc(O)c2C(=O)c2c(NCCNCCO)ccc(NCCNCCO)c21	93*	-269	-15	8	14	43*
O=Cc1ccc(-c2cccs2)s1	-25	0	10	0	-3	-6
Nc1c2ccccc2nc2ccccc12	-31	76*	-2	19	0	3
C/C(=N\NC(=O)c1nnn(-c2nonc2N)c1C)c1ccc(-c2ccccc2)cc1	4	13	1	-1	-1	-1
O=C(Nc1nccs1)c1cccc(N2C(=O)c3cccc4c([N+](=O)[O-])ccc(c34)C2=O)c1	-14	78*	-2	-3	-2	-11
O=C(Nc1nnc(-c2ccccc2)o1)Nc1ccc(F)cc1F	1	2	-3	-1	-3	0
SMILES	SUMO1-SIM PPI	DNMT1 block	Scp-1 inhibitor	LMPTP inh	STEP inh	Rpn11 inh
N=C(N)c1ccc(/C=C/c2ccc(C(=N)N)cc2O)cc1	78*	-7	-5	65*	0	-8
S=c1[nH]nc2ccc3ccccc3n12	-3	-1	.	71*	0	10
CC1(OC(=O)CCc2ccccc2)C(=O)C=C2C=C(c3ccc(C#N)cc3)N(C3CCCCC3)C=C2C1=O (stereo unspecified)	-10	-4	1	2	2	-6
CCN1/C(=C/c2sc(-c3ccccc3C)c[n+]2C)Sc2ccccc21	-13	-1	12	4	2	-6
C[C@H](CO)N1C[C@H](C)[C@H](CN(C)C(=O)Cc2ccncc2)Oc2ncc(Br)cc2C1=O	-2	4	.	-2	0	-6
Cc1cc2nc(-c3ccc(SCc4ccc(C(=O)O)cc4)nc3)[nH]c2cc1C	21	-1	79*	68*	92*	3
CC(=O)c1ccc(NC(=O)c2ccc(N3C(=O)c4cccnc4C3=O)cc2)cc1	41*	-5	7	3	2	1
CCCCNC(=O)c1cc2ccccc2s1	-2	4	-5	0	-2	-2
COc1cc2[nH]c(=O)n3nc(-c4ccccc4)nc3c2cc1OC	14	-1	-5	4	6	3
O=C(Cc1cccs1)N1CCN=C1SCc1cccc(F)c1	14	-3	-3	0	0	7
Cc1ccc(C)c(S(=O)(=O)N2CCN(C(=O)c3n[nH]c(=O)c4ccccc34)CC2)c1	8	0	-5	0	-3	-5
O=S(=O)(Nc1cc(Sc2ncn[nH]2)c(O)c2ccccc12)c1ccccc1	85*	24	17	9	3	6
CN1CCc2c(sc(NC(=O)c3ccc(S(=O)(=O)N4CCOCC4)cc3)c2C(N)=O)C1	-19	-15	-9	1	2	75*
O=C(Cc1nnc(NC(=O)c2ccccc2)s1)N/N=C\c1ccc(O)c(O)c1	1	59*	31	3	2	8
CCCCOc1ccc(C2C(C(=O)c3ccc(C)o3)=C(O)C(=O)N2Cc2ccco2)cc1 (stereo unspecified)	-2	7	.	51*	4	1
CCC(C)[C@H](NC(=O)N1CC(=O)Nc2ccccc21)C(=O)Nc1nccs1 (stereo partly specified)	-3	-1	3	-1	-1	-2
COc1ccc(CNc2cccnc2Cl)cc1	0	.	.	-1	.	.
